Compound activity: PubChem, The Scripps Research Institute Molecular Screening Center
M4 PAM: potentiates acetylcholine response at human M4 receptor | activation, % at 3 µM | CHO-K1 hM4/Gqi5, Fluo-8 calcium fluorescence, ACh EC20; 0% = ACh EC20, 100% = maximal ACh | P08173 | hit rate 0.4% among 360,000 | AID 624126;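 active = activation above its plate's cutoff, the mean activation of sample wells plus 3 SD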
M4 ag: agonists of human muscarinic M4 receptor (CHRM4). P08173. CHO-K1 hM4/Gqi5, Fluo-8 calcium fluorescence; vehicle 0%, full acetylcholine response 100%. activation, % at 3 µM. hit rate 0.14% among 360,000. AID 624127;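 active = activation above the run mean over all test wells plus 3 SD, cut at about 32% in these data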;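 also: peak over basal fluorescence ratio per well then scaled between controls; 0% = DMSO wells and 100% = acetylcholine at EC100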
OXTR potentiate: potentiates the human oxytocin receptor response; P30559; CHO-OTR cells, Fluo-8 calcium fluorescence, potentiator mode; 0% = oxytocin EC15, 100% = EC100; activation, % at 3 µM; hit rate 0.061% among 320,000;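 active = activation above that plate's cutoff, the mean activation of tested compounds plus 3 SD, cut at about 6.6% in these data, passing the limit was not always enough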;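 also: 100% uses oxytocin at 75 nM as the full agonist control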
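Dosing: Single dose, 3.0 µM nominal final compound concentration | Material: Human OTR in CHO cells | Technique: Kinetic Fluo-8 calcium fluorescence | Benchmarks: EC15 oxytocin alone as 0%, 75 nM oxytocin as 100% | Probe or stimulus: Oxytocin at about EC15, sub-maximal agonist stimulus | Incubation: Compound 6 min at room temperature before oxytocin, 100 s read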
V1aR counter: activates human V1a receptor in oxytocin agonist counter-screen | CHO-V1R cells, Fluo-8 calcium fluorescence, agonist mode; 0% DMSO, 100% 3 nM vasopressin | activation, % at 3 µM | hit rate 0.25% among 320,000 | AID 2797;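 active = activation above the mean activation of all tested compounds plus 3 SD, per screening run, cut at about 20% in these data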;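 also: signal is peak over basal fluorescence ratio across a 100 second FLIPR read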
Target sequence (P37288 whole entry, looked up): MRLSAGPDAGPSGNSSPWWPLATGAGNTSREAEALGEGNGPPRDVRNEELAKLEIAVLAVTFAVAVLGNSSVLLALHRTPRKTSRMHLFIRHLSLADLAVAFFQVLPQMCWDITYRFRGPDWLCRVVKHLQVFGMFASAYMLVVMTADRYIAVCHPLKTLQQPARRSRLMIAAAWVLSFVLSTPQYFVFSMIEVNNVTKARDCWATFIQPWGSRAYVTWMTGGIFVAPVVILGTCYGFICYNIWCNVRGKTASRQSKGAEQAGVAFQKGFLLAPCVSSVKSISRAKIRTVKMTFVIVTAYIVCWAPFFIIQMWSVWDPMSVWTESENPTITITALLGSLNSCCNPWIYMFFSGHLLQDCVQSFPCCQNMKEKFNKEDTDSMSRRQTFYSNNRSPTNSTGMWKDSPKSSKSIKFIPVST
CHRM4 antagonist: blocks acetylcholine activation of human M4 receptor; inhibition, % at 3 µM; hit rate 0.73% among 360,000; CHO-hM4 cells, ACh EC80, Fluo-8 calcium fluorescence; P08173;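 active = inhibition above its plate's cutoff, the mean inhibition of sample wells plus 3 SD, cut at about 27% in these data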;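 also: 0% = acetylcholine EC80 with DMSO and 100% = DMSO without agonist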
OXTR agonist: human OXTR agonism; P30559; hit rate 0.32% among 320,000; AID 2435; CHO-OTR cells, Fluo-8 calcium fluorescence; normalized: DMSO 0%, oxytocin 100%; activation, % at 3 µM;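 active = activation above the mean of all tested compounds plus 3 SD, cutoff set per screening run, cut at about 20% in these data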;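 also: peak over basal fluorescence ratio from a 100 s FLIPR kinetic read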
Starred values were filed as active, the others as inactive; / = no result shown. In the library only some 1.5% were active in any assay of this set; here they are far more common.

SMILES | M4 PAM | M4 ag | OXTR potentiate | V1aR counter | CHRM4 antagonist | OXTR agonist
COc1ccc(OCC#CCN2CCCCCC2)cc1 | -12 | 0 | 3 | -1 | 8 | 0
O=C1C2CC(CN3CCCCC23)C2CCCCN12 (stereo unspecified) | 6 | 1 | / | / | -14 | /
CN(C)CC#CCn1c2ccccc2c2ccccc21 | -7 | 1 | -9 | 0 | 7 | 0
COc1ccc(-n2nc(C(=O)NCC(=O)N3CCC4(CC3)OCCO4)c3ccccc3c2=O)cc1Cl | -3 | 13 | -8 | 4 | -4 | 3
O=[N+]([O-])c1ccc2nc(N3CCNCC3)ccc2c1 | / | / | 1 | 1 | / | 3
COc1cccc(NC2=NCCCS2)c1 | -5 | 1 | -2 | 0 | 1 | 2
O=C(Oc1ccc([N+](=O)[O-])cc1)N1CCC(N2CCCCC2)CC1 | -17 | 0 | -6 | 1 | 56* | 0
CC1(C(O)(C#CCN2CCCCC2)c2ccccc2)CCCC1 (stereo unspecified) | -26 | 2 | -10 | 1 | 99* | 2
O=C(CCCN1CCC2(CC1)C(=O)NCN2c1ccccc1)c1ccc(F)cc1 | -20 | 135* | -12 | 28* | 99* | 41*
C[C@H]1COc2cc(N3CCN(C)CC3)ccc2S(=O)(=O)N1 | 11 | 0 | / | / | -1 | /
Cc1[nH]c2ccc(OC(F)(F)F)cc2c1CCNCc1ccc(Cl)cc1 | 1 | 15 | / | / | 10 | /
O=C(c1ccc(Cl)cc1)C1CCCN(C2CCSCC2)C1 (stereo unspecified) | -19 | 2 | -17 | 2 | 37* | 1
COC(=O)C(O)(c1ccc(NC(=S)NC(=O)c2ccc(Cl)cc2Cl)c(C)c1)C(F)(F)F (stereo unspecified) | -19 | 22 | -14 | 22* | 11 | 29*
CCOC(=O)C(NC(=O)CC)(Nc1ccc(C(O)(C(=O)OCC)C(F)(F)F)cc1C)C(F)(F)F (stereo unspecified) | -1 | 0 | -13 | 0 | -6 | 0
COc1cc(/C=C(/C)[N+](=O)[O-])ccc1OCc1ccccc1Cl | -11 | 1 | -7 | 0 | 29* | -1
C[N+](C)(C)CC#CCOC(=O)Nc1cccc(Cl)c1 | -20 | 44* | -5 | 0 | 6 | -1
CCCCn1c(=O)c(C(=O)Nc2ccccc2C)c(O)c2ccccc21 | 4 | 1 | -17 | 0 | -3 | 0
CN1C(=O)C(=Cc2ccc(N3CCOCC3)c([N+](=O)[O-])c2)C(=O)N(C)C1=O | / | / | -18 | 0 | / | 0
CCOC(=O)[C@]12Cc3cc(C)ccc3[C@H]1N(Cc1ccccc1)C(=O)c1cc(F)c(F)cc12 | -13 | -1 | / | / | 5 | /
CC[n+]1c(/C=C/C=C/c2ccc(N(C)C)cc2)sc2ccccc21 | -14 | 23 | -7 | -1 | 55* | 0
CC(=O)O[C@H]1CC[C@@]2(C)[C@H](C1)C(=O)C[C@H]1[C@@H]3CC[C@@H]4[C@@H](CN5C[C@@H](C)CC[C@H]5[C@@]4(C)O)[C@@H]3C[C@@H]12 | -15 | 0 | -9 | 0 | 65* | 0
O=C(c1ccc2c(c1)OCO2)C1CCCN(Cc2c(F)cccc2Cl)C1 (stereo unspecified) | -14 | 2 | -15 | 0 | 21 | -1
CC1=NCCc2c1[nH]c1cc(O)ccc21 | -12 | 26 | -12 | 30* | 14 | 43*
CC1OC(C[N+](C)(C)C)CC1O (stereo unspecified) | -19 | 71* | 2 | 1 | 30* | 1
CN(C)CC#CCC(O)(c1ccccc1)C1CCCC1 (stereo unspecified) | -34 | 1 | 1 | 1 | 87* | 2
C[C@]12CCC3C(CC[C@H]4C[C@@H](O)CC[C@]34C)C1=CC[C@@H]2O (stereo partly specified) | -10 | 21 | / | / | -42 | /
